Assay results from ChEMBL document CHEMBL4229410, “Facile construction of fused benzimidazole-isoquinolinones that induce cell-cycle arrest and apoptosis in colorectal cancer cells” (Bioorg Med Chem, 2018).
Activity calls are given as the source filed them. The rule behind the calls is not given here.

Experiments:
[1] = target: Epidermal growth factor receptor (Homo sapiens, UniProt P00533); experiment: Binding affinity to partial length human EGFR (R669 to V1011 residues) expressed in bacterial expression system by KINOMEscan assay
SW-620 [2] = experiment: Upregulation of p53 expression in human SW620 cells after 48 hrs by Western blot analysis; type: functional, cell-based
HT-29 [3] = experiment: Effect on total AKT expression in human HT-29 cells up to 75 uM after 48 hrs by Western blot analysis; type: ADME, cell-based; conditions: ht-29, 48 h
Summary of the method: (§1)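 HT29 or SW620 cells were treated at 0, 25, 50 and 75 μM for 48 h and lysed in RIPA with protease and phosphatase inhibitors. Protein was quantified by BCA. 50 μg lysate was run on 8–15% SDS-PAGE and transferred to PVDF. Blocking was 5% BSA/TBST for 2 h; primary antibodies were applied overnight at 4 °C, then HRP secondary 1 h at room temperature.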

HT-29 [4] = experiment: Inhibition of PI3K in human HT-29 cells assessed as reduction in AKT phosphorylation at T308 residue up to 75 uM after 48 hrs by Western blot analysis; type: cell-based
HT-29 [5] = experiment: Down regulation of cyclin-B1 expression in human HT-29 cells after 48 hrs by Western blot analysis; type: functional, cell-based; summary of the method: as §1
[6] = target: Glycogen synthase kinase-3 beta (Homo sapiens, UniProt P49841); experiment: Inhibition of full length human GSK3B (M1 to T433 residues) expressed in mammalian expression system assessed as residual activity at 5 uM by KINOMEscan assay relative to control
[7] = target: Rho-associated protein kinase 2 (Homo sapiens, UniProt O75116); experiment: Binding affinity to human ROCK2 (M1 to T431 residues) expressed in mammalian expression system by KINOMEscan assay
SW-620 [8] = experiment: Induction of apoptosis in human SW620 cells assessed as necrotic cells at 75 uM after 48 hrs by Annexin-V-FITC/propidium iodide staining based flow cytometry (reference value: 0.9%); type: functional
[9] = target: 3-phosphoinositide-dependent protein kinase 1 (Homo sapiens, UniProt O15530); experiment: Binding affinity to full length human PDPK1 (M1 to Q556 residues) expressed in bacterial expression system by KINOMEscan assay
[10] = target: Serine/threonine-protein kinase PAK 2 (Homo sapiens, UniProt Q13177); experiment: Inhibition of partial length human PAK2 (P151 to R525 residues) expressed in bacterial expression system assessed as residual activity at 5 uM by KINOMEscan assay relative to control
[11] = target: Serine/threonine-protein kinase B-raf (Homo sapiens, UniProt P15056); experiment: Inhibition of human BRAF (S429 to E741 residues) expressed in mammalian expression system assessed as residual activity at 5 uM by KINOMEscan assay relative to control
[12] = target: Mitogen-activated protein kinase 14 (Homo sapiens, UniProt Q16539); experiment: Binding affinity to full length human p38alpha (M1 to S360 residues) expressed in bacterial expression system by KINOMEscan assay
[13] = target: Serine/threonine-protein kinase PLK1 (Homo sapiens, UniProt P53350); experiment: Inhibition of human PLK1 (A33 to F325 residues) expressed in mammalian expression system assessed as residual activity at 5 uM by KINOMEscan assay relative to control
[14] = target: Tyrosine-protein kinase ZAP-70 (Homo sapiens) (UniProt P43403); experiment: Inhibition of human ZAP70 (D20 to G299 residues) expressed in mammalian expression system assessed as residual activity at 5 uM by KINOMEscan assay relative to control
SW-620 [15] = experiment: Effect on total mTOR expression in human SW620 cells up to 75 uM after 48 hrs by Western blot analysis; type: ADME, cell-based; conditions: sw-620, 48 h; summary of the method: as §1
[16] = target: Receptor tyrosine-protein kinase erbB-4 (Homo sapiens, UniProt Q15303); experiment: Binding affinity to human ERBB4 (L690 to K994 residues) expressed in bacterial expression system by KINOMEscan assay
[17] = target: RAC-beta serine/threonine-protein kinase (Homo sapiens, UniProt P31751); experiment: Binding affinity to human AKT2 expressed in bacterial expression system by KINOMEscan assay
[18] = target: Mitogen-activated protein kinase 11 (Homo sapiens, UniProt Q15759); experiment: Binding affinity to full length human p38beta (M1 to Q364 residues) expressed in bacterial expression system by KINOMEscan assay
[19] = target: Platelet-derived growth factor receptor beta (Homo sapiens, UniProt P09619); experiment: Inhibition of human PDGFRB (V582 to Y1009 residues) expressed in bacterial expression system assessed as residual activity at 5 uM by KINOMEscan assay relative to control
SW-620 [20] = experiment: Induction of apoptosis in human SW620 cells assessed as reduction in MCL1 expression after 48 hrs by Western blot analysis; type: functional, cell-based
[21] = target: Cyclin-dependent kinase 3 (Homo sapiens, UniProt Q00526); experiment: Inhibition of full length human CDK3 (M1 to H305 residues) expressed in bacterial expression system assessed as residual activity at 5 uM by KINOMEscan assay relative to control
[22] = target: Tyrosine-protein kinase BTK (Homo sapiens, UniProt Q06187); experiment: Binding affinity to full length human BTK (M1 to S659 residues) expressed in mammalian expression system by KINOMEscan assay
HT-29 [23] = experiment: Cell cycle arrest in human HT-29 cells assessed as accumulation at S-phase at 75 uM after 48 hrs by propidium iodide staining based flow cytometry (reference value: 37.82%); type: functional
[24] = target: Fibroblast growth factor receptor 2 (Homo sapiens, UniProt P21802); experiment: Binding affinity to partial length human FGFR2 (D457 to E769 residues) expressed in bacterial expression system by KINOMEscan assay
Homo sapiens = species: Homo sapiens; experiment: Inhibition of PI3K/AKT signaling pathway in human SW620 cells assessed as reduction in mTOR phosphorylation up to 75 uM after 48 hrs by Western blot analysis; type: cell-based
HT-29 [25] = experiment: Induction of apoptosis in human HT-29 cells assessed as late apoptotic cells at 50 uM after 48 hrs by Annexin-V-FITC/propidium iodide staining based flow cytometry (reference value: 4.1%); type: functional
SW-620 [26] = experiment: Induction of apoptosis in human SW620 cells assessed as early apoptotic cells at 75 uM after 48 hrs by Annexin-V-FITC/propidium iodide staining based flow cytometry (reference value: 0.4%); type: functional
[27] = target: Cyclin-dependent kinase 2 (Homo sapiens, UniProt P24941); experiment: Binding affinity to full length human CDK2 (M1 to L298 residues) expressed in bacterial expression system by KINOMEscan assay
[28] = target: Serine/threonine-protein kinase ULK2 (Homo sapiens, UniProt Q8IYT8); experiment: Binding affinity to human ULK2 (M1 to S301 residues) expressed in mammalian expression system by KINOMEscan assay
[29] = test system: Tyrosine-protein kinase ABL1 (Homo sapiens), P00519 [E255K]; experiment: Inhibition of human phosphorylated ABL1 E255K mutant (S229 to K512 residues) expressed in mammalian expression system assessed as residual activity at 5 uM by KINOMEscan assay relative to control

Sequence of Serine/threonine-protein kinase B-raf (P15056 whole entry, the tested form may be a part): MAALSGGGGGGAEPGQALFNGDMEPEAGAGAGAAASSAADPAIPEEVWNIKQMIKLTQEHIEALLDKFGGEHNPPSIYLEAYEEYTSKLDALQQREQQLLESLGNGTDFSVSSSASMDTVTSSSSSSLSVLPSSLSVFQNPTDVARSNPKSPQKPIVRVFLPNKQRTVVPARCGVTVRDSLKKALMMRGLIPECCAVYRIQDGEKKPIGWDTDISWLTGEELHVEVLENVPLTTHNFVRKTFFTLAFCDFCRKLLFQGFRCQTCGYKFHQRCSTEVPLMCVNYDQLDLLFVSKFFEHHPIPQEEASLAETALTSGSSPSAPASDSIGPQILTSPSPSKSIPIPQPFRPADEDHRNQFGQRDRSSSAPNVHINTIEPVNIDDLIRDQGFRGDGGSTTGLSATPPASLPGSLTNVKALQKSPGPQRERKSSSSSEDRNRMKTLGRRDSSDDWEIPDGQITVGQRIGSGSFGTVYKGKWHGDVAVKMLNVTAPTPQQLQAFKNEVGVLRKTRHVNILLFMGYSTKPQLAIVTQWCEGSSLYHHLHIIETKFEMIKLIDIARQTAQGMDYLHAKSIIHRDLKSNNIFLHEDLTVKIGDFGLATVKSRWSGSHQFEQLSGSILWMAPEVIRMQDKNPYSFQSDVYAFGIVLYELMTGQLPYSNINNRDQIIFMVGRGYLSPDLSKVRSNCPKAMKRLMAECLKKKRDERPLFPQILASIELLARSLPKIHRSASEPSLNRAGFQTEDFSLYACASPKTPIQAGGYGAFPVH
Sequence of Mitogen-activated protein kinase 11 (Q15759 whole entry, the tested form may be a part): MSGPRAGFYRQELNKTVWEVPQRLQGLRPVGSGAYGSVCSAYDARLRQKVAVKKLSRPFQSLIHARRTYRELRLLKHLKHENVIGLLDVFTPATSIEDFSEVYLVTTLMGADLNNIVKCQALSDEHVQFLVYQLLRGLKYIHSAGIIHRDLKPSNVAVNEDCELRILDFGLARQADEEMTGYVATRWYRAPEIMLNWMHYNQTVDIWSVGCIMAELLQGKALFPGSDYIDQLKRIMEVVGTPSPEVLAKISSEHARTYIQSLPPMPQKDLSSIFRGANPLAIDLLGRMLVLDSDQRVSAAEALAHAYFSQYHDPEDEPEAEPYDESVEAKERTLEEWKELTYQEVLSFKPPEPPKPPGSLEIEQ
Sequence of Fibroblast growth factor receptor 2 (P21802 whole entry, the tested form may be a part): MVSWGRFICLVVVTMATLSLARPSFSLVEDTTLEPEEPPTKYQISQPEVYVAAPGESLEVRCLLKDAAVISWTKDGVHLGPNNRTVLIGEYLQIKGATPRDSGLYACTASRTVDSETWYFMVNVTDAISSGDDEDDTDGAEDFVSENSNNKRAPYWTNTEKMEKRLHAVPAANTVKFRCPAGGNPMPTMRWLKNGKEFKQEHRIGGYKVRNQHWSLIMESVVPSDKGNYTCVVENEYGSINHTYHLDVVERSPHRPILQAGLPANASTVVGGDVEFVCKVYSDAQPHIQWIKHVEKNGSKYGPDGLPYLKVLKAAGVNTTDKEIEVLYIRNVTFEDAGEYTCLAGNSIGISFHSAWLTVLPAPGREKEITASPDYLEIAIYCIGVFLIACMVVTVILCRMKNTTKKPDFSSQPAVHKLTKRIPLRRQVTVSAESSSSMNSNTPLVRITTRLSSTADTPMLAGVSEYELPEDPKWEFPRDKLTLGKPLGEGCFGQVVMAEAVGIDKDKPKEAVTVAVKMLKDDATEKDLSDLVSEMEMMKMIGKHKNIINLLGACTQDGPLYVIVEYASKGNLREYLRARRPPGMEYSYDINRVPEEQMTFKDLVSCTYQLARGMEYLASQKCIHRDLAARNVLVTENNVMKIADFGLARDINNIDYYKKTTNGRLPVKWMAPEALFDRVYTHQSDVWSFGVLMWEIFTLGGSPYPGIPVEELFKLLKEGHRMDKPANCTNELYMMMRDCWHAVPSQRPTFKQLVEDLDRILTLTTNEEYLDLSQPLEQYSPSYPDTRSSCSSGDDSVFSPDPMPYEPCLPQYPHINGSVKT
Sequence of Mitogen-activated protein kinase 14 (Q16539 whole entry, the tested form may be a part): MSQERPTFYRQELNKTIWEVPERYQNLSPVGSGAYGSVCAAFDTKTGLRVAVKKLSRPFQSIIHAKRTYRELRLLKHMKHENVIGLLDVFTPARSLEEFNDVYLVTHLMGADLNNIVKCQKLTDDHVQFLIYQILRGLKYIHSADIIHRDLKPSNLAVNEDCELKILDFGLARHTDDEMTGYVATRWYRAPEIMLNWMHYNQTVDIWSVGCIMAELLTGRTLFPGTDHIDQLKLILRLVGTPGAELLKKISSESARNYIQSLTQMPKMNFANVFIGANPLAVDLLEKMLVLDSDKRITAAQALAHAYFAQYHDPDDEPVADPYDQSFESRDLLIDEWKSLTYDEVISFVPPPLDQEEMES
Sequence of Platelet-derived growth factor receptor beta (P09619 whole entry, the tested form may be a part): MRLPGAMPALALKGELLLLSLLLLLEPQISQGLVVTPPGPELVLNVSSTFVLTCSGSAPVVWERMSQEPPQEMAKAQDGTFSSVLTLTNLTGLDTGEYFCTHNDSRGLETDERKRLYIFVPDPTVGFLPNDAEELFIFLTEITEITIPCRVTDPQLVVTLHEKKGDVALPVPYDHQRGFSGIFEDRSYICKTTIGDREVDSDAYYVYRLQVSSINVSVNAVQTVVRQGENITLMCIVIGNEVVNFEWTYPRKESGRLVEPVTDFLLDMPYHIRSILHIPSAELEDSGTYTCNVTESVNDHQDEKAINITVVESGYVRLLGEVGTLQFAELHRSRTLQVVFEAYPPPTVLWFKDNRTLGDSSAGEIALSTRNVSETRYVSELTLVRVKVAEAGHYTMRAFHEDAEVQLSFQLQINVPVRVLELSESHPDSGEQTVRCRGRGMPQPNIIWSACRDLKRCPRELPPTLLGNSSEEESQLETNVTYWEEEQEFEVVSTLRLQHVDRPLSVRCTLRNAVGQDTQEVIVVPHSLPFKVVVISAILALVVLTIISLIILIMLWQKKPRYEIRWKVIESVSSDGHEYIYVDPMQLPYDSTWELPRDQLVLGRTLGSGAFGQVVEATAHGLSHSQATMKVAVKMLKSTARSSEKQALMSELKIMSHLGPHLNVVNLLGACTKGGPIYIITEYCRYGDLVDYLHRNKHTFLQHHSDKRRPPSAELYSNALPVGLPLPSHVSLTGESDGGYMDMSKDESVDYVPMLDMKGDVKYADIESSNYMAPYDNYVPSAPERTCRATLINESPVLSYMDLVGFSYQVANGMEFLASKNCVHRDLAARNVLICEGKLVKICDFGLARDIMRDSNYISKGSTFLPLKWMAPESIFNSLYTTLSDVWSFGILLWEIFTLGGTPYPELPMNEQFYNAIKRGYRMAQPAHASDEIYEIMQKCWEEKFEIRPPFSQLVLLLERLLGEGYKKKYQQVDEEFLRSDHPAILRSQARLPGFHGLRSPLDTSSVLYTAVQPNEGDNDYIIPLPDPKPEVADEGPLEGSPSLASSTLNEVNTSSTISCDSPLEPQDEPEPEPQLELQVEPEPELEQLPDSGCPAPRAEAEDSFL
Sequence of 3-phosphoinositide-dependent protein kinase 1 (O15530 whole entry, the tested form may be a part): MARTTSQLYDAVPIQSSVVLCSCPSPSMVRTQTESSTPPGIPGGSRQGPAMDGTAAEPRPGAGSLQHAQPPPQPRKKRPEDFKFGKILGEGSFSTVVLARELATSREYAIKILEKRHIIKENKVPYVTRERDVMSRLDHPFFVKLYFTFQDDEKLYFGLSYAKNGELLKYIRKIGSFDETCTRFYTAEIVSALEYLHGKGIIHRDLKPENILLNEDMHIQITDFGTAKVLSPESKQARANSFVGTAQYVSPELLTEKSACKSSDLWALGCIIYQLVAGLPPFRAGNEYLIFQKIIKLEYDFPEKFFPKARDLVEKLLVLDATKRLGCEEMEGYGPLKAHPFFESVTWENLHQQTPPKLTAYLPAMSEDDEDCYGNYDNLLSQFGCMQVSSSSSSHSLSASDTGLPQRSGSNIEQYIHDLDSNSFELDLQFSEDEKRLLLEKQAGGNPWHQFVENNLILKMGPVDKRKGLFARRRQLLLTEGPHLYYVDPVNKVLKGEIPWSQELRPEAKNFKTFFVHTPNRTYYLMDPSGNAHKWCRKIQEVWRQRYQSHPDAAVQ
Sequence of Glycogen synthase kinase-3 beta (P49841 whole entry, looked up, the tested form may be a part): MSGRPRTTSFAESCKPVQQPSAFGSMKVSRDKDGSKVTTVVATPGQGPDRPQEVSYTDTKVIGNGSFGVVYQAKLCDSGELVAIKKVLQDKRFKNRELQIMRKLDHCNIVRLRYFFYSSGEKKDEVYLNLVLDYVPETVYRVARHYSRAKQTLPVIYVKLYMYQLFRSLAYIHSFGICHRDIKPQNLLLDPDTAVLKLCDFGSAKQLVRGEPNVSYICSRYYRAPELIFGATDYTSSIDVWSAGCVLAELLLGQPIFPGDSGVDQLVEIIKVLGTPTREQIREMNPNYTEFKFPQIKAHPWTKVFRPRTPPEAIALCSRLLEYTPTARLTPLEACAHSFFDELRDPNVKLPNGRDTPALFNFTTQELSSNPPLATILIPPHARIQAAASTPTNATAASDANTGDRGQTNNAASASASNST
Sequence of Serine/threonine-protein kinase PLK1 (P53350 whole entry, the tested form may be a part): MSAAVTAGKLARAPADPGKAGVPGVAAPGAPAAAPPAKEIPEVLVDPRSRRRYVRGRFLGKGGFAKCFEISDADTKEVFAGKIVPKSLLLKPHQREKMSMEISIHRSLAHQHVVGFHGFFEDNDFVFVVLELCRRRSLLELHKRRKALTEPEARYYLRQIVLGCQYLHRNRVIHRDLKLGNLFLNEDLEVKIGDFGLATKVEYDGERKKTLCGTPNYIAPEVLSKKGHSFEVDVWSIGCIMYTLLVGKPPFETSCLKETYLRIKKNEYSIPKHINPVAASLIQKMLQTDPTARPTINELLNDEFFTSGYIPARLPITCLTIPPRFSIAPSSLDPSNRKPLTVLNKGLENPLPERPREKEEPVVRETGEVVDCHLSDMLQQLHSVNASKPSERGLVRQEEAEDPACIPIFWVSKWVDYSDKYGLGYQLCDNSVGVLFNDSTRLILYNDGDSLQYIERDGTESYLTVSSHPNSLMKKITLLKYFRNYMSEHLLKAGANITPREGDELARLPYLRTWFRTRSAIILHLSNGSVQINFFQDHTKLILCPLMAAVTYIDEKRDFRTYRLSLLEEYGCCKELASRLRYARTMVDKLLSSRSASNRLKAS

Q: With `CC(C)CN(C(=O)c1cccnc1)c1c2ccccc2c(=O)n2c1[nH]c1ccccc12` as the molecule, how does the Kd [1] read?
A: The Kd was at least 5 µM.

Q: And the Activity (SW-620 [2])?
A: The Activity was “Dose-dependent effect”.

Q: What about the Activity (HT-29 [3]) of the same molecule?
A: The Activity was “Non-Toxic”.

Q: What about the inhibition (HT-29 [4]) of the same molecule?
A: Its inhibition is “Active”.

Q: And the Activity (HT-29 [5])?
A: Its Activity is “Dose-dependent effect”.

Q: What about the Activity [6] of the same molecule?
A: The Activity was 100%.

Q: And the Kd [7]?
A: Its Kd is at least 5 µM.

Q: What about the Activity (SW-620 [8]) of the same molecule?
A: Its Activity is 3.5%.

Q: What about the Kd [9] of the same molecule?
A: The Kd was at least 5 µM.

Q: What about the Activity [10] of the same molecule?
A: The Activity was 100%.

Q: And the Activity [11]?
A: Its Activity is 82%.

Q: What about the Kd [12] of the same molecule?
A: The Kd was at least 5 µM.

Q: And the Activity [13]?
A: The Activity was 100%.

Q: What about the Activity [14] of the same molecule?
A: Its Activity is 89%.

Q: What about the Activity (SW-620 [15]) of the same molecule?
A: Its Activity is “Non-Toxic”.

Q: And the Kd [16]?
A: The Kd was at least 5 µM.

Q: What about the Kd [17] of the same molecule?
A: The Kd was at least 5 µM.

Q: What about the Kd [18] of the same molecule?
A: The Kd was at least 5 µM.

Q: What about the Activity [19] of the same molecule?
A: The Activity was 100%.

Q: What about the Activity (SW-620 [20]) of the same molecule?
A: The Activity was “Dose-dependent effect”.

Q: And the Activity [21]?
A: The Activity was 95%.

Q: And the Kd [22]?
A: Its Kd is at least 5 µM.

Q: What about the Activity (HT-29 [23]) of the same molecule?
A: The Activity was 33.33%.

Q: And the Kd [24]?
A: The Kd was at least 5 µM.

Q: And the inhibition (Homo sapiens)?
A: Its inhibition is “Active”.

Q: And the Activity (HT-29 [25])?
A: The Activity was 13.7%.

Q: And the Activity (SW-620 [26])?
A: Its Activity is 0.2%.

Q: What about the Kd [27] of the same molecule?
A: Its Kd is at least 5 µM.

Q: And the Kd [28]?
A: The Kd was at least 5 µM.

Q: What about the Activity [29] of the same molecule?
A: Its Activity is 69%.
